Experimental data published in ChEMBL document CHEMBL1135255, “Design, synthesis and bioactivity evaluation of tribactam beta lactamase inhibitors” (Bioorg Med Chem Lett, 2002).

What was measured:
[1] = molecular target: T1, Beta-lactamase 1 (Bacillus cereus) (UniProt P00809); assay: Inhibitory activity at beta-lactamase I from Bacillus cereus expressed as percent inhibition of beta-lactam hydrolysis at a concentration of 100.0 umol/L; The inhibitory activity at lower concentrations was not determined
T1 sequence (whole entry): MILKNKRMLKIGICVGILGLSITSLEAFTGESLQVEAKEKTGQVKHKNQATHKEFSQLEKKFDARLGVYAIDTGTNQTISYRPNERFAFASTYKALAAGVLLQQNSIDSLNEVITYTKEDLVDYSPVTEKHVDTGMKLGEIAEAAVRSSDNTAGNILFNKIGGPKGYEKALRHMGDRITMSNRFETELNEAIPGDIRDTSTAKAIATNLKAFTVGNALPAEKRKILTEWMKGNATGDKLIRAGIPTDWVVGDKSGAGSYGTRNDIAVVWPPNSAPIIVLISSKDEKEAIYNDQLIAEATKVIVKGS
Procedure, shortened: (§1)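 B. cereus beta-lactamase I was preincubated with inhibitor (range 1–100) for 20 min at 25 °C in microtitre plates. Chromogenic substrate nitrocefin was then added, followed by a further 60 min incubation. Hydrolysis was monitored spectrophotometrically at 490 nm, and the reduction in nitrocefin hydrolysis was expressed as % enzyme inhibition.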

[2] = molecular target: T1, Beta-lactamase 1 (Bacillus cereus); assay: Inhibitory activity at beta-lactamase I from Bacillus cereus expressed as percent inhibition of beta-lactam hydrolysis at a concentration of 1.0 umol/L; procedure, shortened: as §1
[3] = molecular target: T1, Beta-lactamase 1 (Bacillus cereus); assay: Inhibitory activity at beta-lactamase I from Bacillus cereus expressed as percent inhibition of beta-lactam hydrolysis at a concentration of 10.0 umol/L; procedure, shortened: as §1
[4] = molecular target: T1, Beta-lactamase 1 (Bacillus cereus); assay: Inhibitory activity at beta-lactamase I from Bacillus cereus expressed as percent inhibition of beta-lactam hydrolysis at a concentration of 100.0 umol/L; procedure, shortened: as §1
Beta-lactamase class C = Beta-lactamase class C (Enterobacter cloacae, UniProt Q59401); assay: The compound was tested for its inhibitory activity towards Class C beta-lactamase from Enterobacter cloacae 908R at 0.8 umol concentration; format: single protein
Beta-lactamase TEM = Beta-lactamase TEM (Escherichia coli, UniProt P62593); assay: The compound was tested for its inhibitory activity towards Class A TEM-1 beta-lactamase from Escherichia coli at 0.3 umol
Sequence of Beta-lactamase TEM (P62593 whole entry): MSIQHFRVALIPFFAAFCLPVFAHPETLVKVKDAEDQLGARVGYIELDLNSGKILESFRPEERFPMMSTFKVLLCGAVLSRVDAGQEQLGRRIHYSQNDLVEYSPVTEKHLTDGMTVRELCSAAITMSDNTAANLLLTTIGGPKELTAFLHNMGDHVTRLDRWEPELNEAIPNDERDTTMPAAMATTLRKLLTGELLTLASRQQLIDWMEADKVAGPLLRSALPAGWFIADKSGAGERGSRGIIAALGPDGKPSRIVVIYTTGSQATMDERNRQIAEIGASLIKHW

Sequence of Beta-lactamase class C (Q59401 whole entry): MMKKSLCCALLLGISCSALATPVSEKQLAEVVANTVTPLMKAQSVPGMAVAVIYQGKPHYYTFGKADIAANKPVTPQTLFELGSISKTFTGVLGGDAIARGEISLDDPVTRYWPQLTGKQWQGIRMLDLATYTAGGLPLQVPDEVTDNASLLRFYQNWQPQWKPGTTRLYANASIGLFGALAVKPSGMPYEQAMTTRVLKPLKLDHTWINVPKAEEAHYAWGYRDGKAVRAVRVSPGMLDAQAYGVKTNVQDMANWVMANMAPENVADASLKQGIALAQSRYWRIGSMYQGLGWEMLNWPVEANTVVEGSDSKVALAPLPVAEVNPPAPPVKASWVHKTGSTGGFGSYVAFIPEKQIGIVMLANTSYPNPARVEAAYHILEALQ

SMILES | inhibition [1] | inhibition [2] | inhibition [3] | inhibition [4] | IC50 (Beta-lactamase class C) | IC50 (Beta-lactamase TEM; read-out: IC50) | IC50 (Beta-lactamase TEM)
C[C@@H](O)[C@H]1C(=O)N2C(C(=O)O)=C3CCCCC3[C@@H]12 (some centres undefined) | 3% |  |  |  |  |  | 
O=C(O)[C@H]1/C(=C/CO)O[C@@H]2CC(=O)N21 |  | 9% | 33% | 78% |  |  | 
C[C@@H](O)[C@H]1C(=O)N2C(C(=O)O)=C3CCCCC3[C@H]12 (some centres undefined) | 5% |  |  |  |  |  | 
CC1(C)[C@H](C(=O)O)N2C(=O)C[C@H]2S1(=O)=O |  | 2% | 40% | 77% |  |  | 
C/C=C1/C(=O)N2C(C(=O)O)=C3CCSCC3[C@@H]12 (some centres undefined) |  | 6% | 19% | 60% | 5 µM | 32 µM | 
C/C=C1/C(=O)N2C(C(=O)[O-])=C3CCCCC3[C@H]12.[Na+] (some centres undefined) | 23% |  |  |  | 1.8 µM |  | 120 uM l-1
C/C=C1/C(=O)N2C(C(=O)O)=C3CCCCC3[C@@H]12 (some centres undefined) |  | -1% | 14% | 61% | 3 µM | 39 µM | 
C/C=C1/C(=O)N2C(C(=O)O)=C3CCSCC3[C@H]12 (some centres undefined) | 38% |  |  |  | 4.2 µM | 100 µM | 
